# HTRA1 inhibitor = HTRA1 (human) protease inhibition. recombinant HTRA1, FP-rhodamine activity-based probe, fluorescence polarization. 340,000 tested, 0.5% active. AID 504803. Q92743. inhibition, % at 5.96 µM; in the data active means inhibition above about 36%
# ABHD4 inh = inhibits mouse alpha/beta hydrolase domain 4. Q8VD66. purified mABHD4, FP-Rh probe fluorescence polarization. inhibition, % at 8.92 µM. 370,000 tested, 0.54% active. AID 720543;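 active means inhibition exceeding the mean over every tested compound plus 3 SD, cut at about 30% in these data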
#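 assay system = mABHD4 protein | compound dosing = single nominal dose of 8.92 µM, 0.89% DMSO final | read-out basis = percent inhibition of probe binding, normalized to plate controls | schedule = Enzyme–compound pre-incubation 45 min, then probe 60 min, both 25 °C | detection = fluorescence polarization, excitation 525 nm, emission 598 nm, BODIPY TMR filters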
# TCR-CD3 inh = blocks the human TCR-CD3 interaction; TAMRA-labeled TCR probe fluorescence, biochemical; AID 651800; 360,000 tested, 0.37% active; inhibition, % at 9.4 µM; in the data active means inhibition above about 19%;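 further: recombinant mutant TCR 2C K166C tagged with TAMRA read by polarization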
# SIAE primary = blocks human sialic acid acetylesterase; Q9HAT2; AID 1053197; 370,000 tested, 0.69% active; SIAE FP-Rh probe binding, fluorescence polarization; inhibition, % at 9.66 µM;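 active means inhibition above a cutoff: mean of compounds within the control limits plus 3 SD of those, cut at about 17% in these data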
# PRMT1 inh = PRMT1 (human) inhibition, primary screen | inhibition, % at 2.79 µM | recombinant PRMT1, activity-based probe fluorescence polarization | 370,000 tested, 1.3% active | Q99873 | AID 652257;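 active means inhibition above about 21% made by adding two undisclosed values, limit read from the data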
# Target sequence (Q99873 whole entry, looked up): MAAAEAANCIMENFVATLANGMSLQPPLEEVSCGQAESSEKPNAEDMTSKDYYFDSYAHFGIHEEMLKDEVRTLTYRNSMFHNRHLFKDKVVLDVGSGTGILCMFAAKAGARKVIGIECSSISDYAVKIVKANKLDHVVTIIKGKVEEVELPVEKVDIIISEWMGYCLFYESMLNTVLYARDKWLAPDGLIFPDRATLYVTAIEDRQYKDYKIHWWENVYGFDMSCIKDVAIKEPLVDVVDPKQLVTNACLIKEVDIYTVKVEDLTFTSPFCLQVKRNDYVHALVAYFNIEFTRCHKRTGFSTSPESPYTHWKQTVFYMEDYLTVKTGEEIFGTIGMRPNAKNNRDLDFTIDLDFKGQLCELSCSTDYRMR
# ATG4B inhibitor = ATG4B (human) cysteine protease inhibition | Q9Y4P1 | ATG4B cleavage of LC3-PLA2, NBD-HPC fluorescence, 1 h | 340,000 tested, 0.51% active | inhibition, % at 8.33 µM; in the data active means inhibition above about 40%
# mABHD4 conf = confirmation of mouse ABHD4 inhibitors; shares compounds with ABHD4 inh; purified mABHD4, FP-Rh probe fluorescence polarization; inhibition, % at 8.92 µM; 1,800 tested, 55% active;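 active means mean inhibition across replicates above the hit cutoff set in the primary screen, cut at about 30% in these data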
# A number is an active result; – = inactive; · = no result shown. Rows were chosen to be rich in hits. Some 2.9% of all compounds tested hit in one or more screens of this group.
SMILES,HTRA1 inhibitor,ABHD4 inh,TCR-CD3 inh,SIAE primary,PRMT1 inh,ATG4B inhibitor,mABHD4 conf
CCN(CC)c1ccc(C=NNC(=O)Cc2cc(=O)[nH][nH]2)c(O)c1,·,33,·,–,–,·,–
CC(CNc1ccccc1O)C(=O)O (configuration not stated),–,34,–,–,23,–,–
O=C(NCCc1ccc(Cl)cc1)c1ccc2nc[nH]c2c1,–,–,–,–,–,–,·
COc1cc(-n2nc(C)c3c2OC(N)=C(C#N)C3c2ccccc2)c(Cl)c(Br)c1O (configuration not stated),–,29.5,–,–,–,–,40.1
C=CCN=c1scc(C)n1/N=C/c1ccc(O)c(O)c1,–,40.2,–,–,–,–,–
O=C1OC(c2ccccc2)(c2cc(Br)c(O)c(Br)c2)c2ccccc21 (configuration not stated),–,35,–,–,–,–,32
CC1CCCCC1N(C(=O)c1cc(C2CC2)on1)C1CCCCCC1 (configuration not stated),·,–,·,–,–,·,·
COc1ccc(Cn2c(C(F)(F)F)ccc(C(N)=O)c2=O)cc1,–,–,–,–,–,–,·
O=C(Cc1ccccc1)NC1CCCCN(Cc2ccc(Cl)cc2)C1=O (configuration not stated),·,–,·,–,–,·,·
O=[N+]([O-])c1cccc(-c2nc3ccc([N+](=O)[O-])cc3[nH]2)c1,–,–,–,–,–,–,·
CC(C)(C)OC(=O)NC(Cc1ccccc1)C1CC(C#N)C(=O)O1 (configuration not stated),·,–,·,–,–,·,·
Cn1c(=O)[nH]c2c(Br)nccc21,·,–,·,–,–,·,·
CCOc1cccc2sc(NN)nc12,–,71,–,–,–,–,71
C=CCN(c1ccccc1C(=O)O)S(=O)(=O)c1ccc(NC(=O)OC)cc1,–,35,–,–,–,–,–
CC1CCN(c2ccc(C(=O)O)cc2NS(=O)(=O)c2ccccc2)CC1,·,36.8,·,–,–,·,38.6
CCC(CO)Oc1cc(NCc2ccc(C(C)(C)C)cc2)c2ncn(C(C)C)c2c1 (configuration not stated),–,30,–,–,–,–,34
COc1ccc(OC)c(N2Cc3cc(C)c(C)cc3C2)c1,–,30,–,–,–,–,36
Nc1c(O)ccc2c1C(=O)c1ccccc1C2=O,·,45,–,–,–,–,47
NC(=O)c1ccc(NC(=O)COc2cccc3c2CCNC3=O)cc1,–,105,–,–,–,–,–
Cc1ccc(Nc2nc(NCCO)c3ccccc3n2)cc1C,–,35,–,–,–,–,78
CC(C)(C)c1ccc(/C=N/Nc2nncn2N)cc1,–,–,–,–,–,–,·
COc1cccc(C=NN(C)c2c([N+](=O)[O-])cc(C(F)(F)F)cc2[N+](=O)[O-])c1O,·,45,–,–,–,·,49
COc1ccc(-c2nnn3c2Cn2c4ccccc4c(=O)n2[C@@H](C)C3)cc1,·,–,·,–,–,·,·
Cc1c2ccccc2cc[n+]1CCCS(=O)(=O)[O-],–,–,–,–,–,–,·
Nc1ccn([C@@H]2O[C@H](C(=O)N3CCN(C(=O)N4CCCCC4)CC3)[C@@H](O)[C@H]2O)c(=O)n1,·,–,–,–,–,·,·
SMILES,HTRA1 inhibitor,ABHD4 inh,TCR-CD3 inh,SIAE primary,PRMT1 inh,ATG4B inhibitor,mABHD4 conf
O=S1(=O)N=C(Nc2ccc(N3CCOCC3)cc2)c2ccccc21,–,–,–,–,–,–,·
CN(C)[C@@H]1CCN(c2ccc3c(c2)O[C@@H]2CCN(C2)S3(=O)=O)C1,·,–,·,–,–,·,·
NC(=Nc1ccc(N)cc1)C(N)=Nc1ccc(N)cc1,–,31,–,–,–,–,–
Oc1ccc(Cl)cc1C1=Nc2ccccc2N=C(c2ccco2)C1,–,–,–,–,–,–,·
Oc1ccc(N2CCN(Cc3c(-c4ccccc4)nc4ccccn34)CC2)cc1,–,31,–,–,22,–,–
O=C(N[C@@H](Cc1ccccc1)C(=O)N1CCC2CCN(S(=O)(=O)c3ccccc3)CC21)[C@@H]1CCCN1 (some centres not stated),·,–,·,–,–,·,·

# Assay outcomes from PubChem.
